Measurements collected from several papers.
Each line is one published result; the experiments were not run side by side.
Target: 3-phosphoinositide-dependent protein kinase 1 (PDPK1, Homo sapiens, UniProt O15530)
One construct used (O15530 1-556): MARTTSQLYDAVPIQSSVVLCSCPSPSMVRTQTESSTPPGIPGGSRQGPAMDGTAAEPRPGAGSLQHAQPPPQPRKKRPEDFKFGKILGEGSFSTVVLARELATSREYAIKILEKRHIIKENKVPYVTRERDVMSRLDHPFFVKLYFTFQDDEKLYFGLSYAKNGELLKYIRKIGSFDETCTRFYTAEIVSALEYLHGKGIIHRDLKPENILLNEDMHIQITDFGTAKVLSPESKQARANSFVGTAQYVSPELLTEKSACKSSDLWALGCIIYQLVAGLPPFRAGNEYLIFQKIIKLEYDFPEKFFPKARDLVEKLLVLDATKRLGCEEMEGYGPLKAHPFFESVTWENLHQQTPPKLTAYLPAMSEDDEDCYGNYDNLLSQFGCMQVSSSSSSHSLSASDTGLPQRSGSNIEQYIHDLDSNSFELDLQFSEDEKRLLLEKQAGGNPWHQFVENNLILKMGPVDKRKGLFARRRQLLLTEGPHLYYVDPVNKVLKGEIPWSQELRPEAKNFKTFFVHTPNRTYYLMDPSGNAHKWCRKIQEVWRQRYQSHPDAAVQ

Structure (SMILES)	test	conditions	measurement	result
Cc1nn(C)cc1-c1nc2c(N3CCN(Cc4ccc(Cl)cc4)CC3)c(Cl)cnc2[nH]1	binding, competition with immobilised ligand	1 µM	remaining binding	100%
O=c1[nH]c2ccccc2n1C1CCN(Cc2ccc(-c3[nH]c4cc5ncnc5cc4nc3-c3ccccc3)cc2)CC1	cell-free assay	0.5 µM	remaining signal	107%
Cn1cncc1[C@@](O)(COc1ccc(C#N)cc1-c1ccc(OC(F)(F)F)cc1)c1ccc(C#N)cc1	cell-free assay, competition with immobilised ligand	1 µM	remaining binding	96%
COc1ncccc1-c1cnn2ccc(N3CCN(C(=O)OC(C)C)CC3)nc12	binding, competition with immobilised ligand	1 µM	remaining binding	82%
C#Cc1n[nH]c2c(-c3cn([C@@H](C)c4ccccc4)c(=O)[nH]c3=O)cc(F)cc12	enzyme activity, inhibitor	0.1 µM	inhibition	4%
Cn1cc(-c2cc(F)cc(N3CCn4c(cc5c4CCCC5)C3=O)c2CO)cc(Nc2ccc(N3CCN(C4COC4)CC3)cn2)c1=O	enzyme activity, inhibitor	0.1 µM	inhibition	1%
Nc1ncc(-c2nc(N3CCOCC3)nc(N3CCOCC3)n2)c(C(F)F)n1	binding, competition with immobilised ligand	10 µM	remaining binding	83%
C#Cc1n[nH]c2c(-c3cn([C@@H](C)c4ccccn4)c(=O)[nH]c3=O)cc(F)cc12	enzyme activity, inhibitor	0.1 µM	inhibition	4.7%
CC(C)(C)c1cc(C=C(C#N)C#N)cc(Br)c1O	enzyme activity, inhibitor	0.5 µM	remaining activity	102%
